{"source": "paper PMC11203390", "about": "(Molecular Therapy. Nucleic Acids, 2024)", "key": {"SARS-CoV-2 spike RBD": {"molecular_target": "SARS-CoV-2 spike RBD (Severe acute respiratory syndrome coronavirus 2, UniProt P0DTC2)"}, "siRNA": {"tested_on": "siRNA", "assay": "Electrophoretic mobility shift assay", "assay_type": "binding", "settings": "pH 7", "method_in_brief": "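Negative-control siRNA mixed with peptide at 1:20–1:100 siRNA:peptide molar ratios in RNase-free water, then incubated 1 h at 4, 25, 37 or 50 °C to encapsulate. For competition, DSS, 8 M urea stock or 20% NaCl stock was added before or after encapsulation. Complexes were run in dye-free glycerol loading buffer (5% final) on 4% agarose gels stained with ethidium bromide.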"}, "Integrin α2 (ITGA2)": {"molecular_target": "Integrin α2 (ITGA2) (Homo sapiens, UniProt P17301)", "sequence (P17301 30-1132 limits assumed)": "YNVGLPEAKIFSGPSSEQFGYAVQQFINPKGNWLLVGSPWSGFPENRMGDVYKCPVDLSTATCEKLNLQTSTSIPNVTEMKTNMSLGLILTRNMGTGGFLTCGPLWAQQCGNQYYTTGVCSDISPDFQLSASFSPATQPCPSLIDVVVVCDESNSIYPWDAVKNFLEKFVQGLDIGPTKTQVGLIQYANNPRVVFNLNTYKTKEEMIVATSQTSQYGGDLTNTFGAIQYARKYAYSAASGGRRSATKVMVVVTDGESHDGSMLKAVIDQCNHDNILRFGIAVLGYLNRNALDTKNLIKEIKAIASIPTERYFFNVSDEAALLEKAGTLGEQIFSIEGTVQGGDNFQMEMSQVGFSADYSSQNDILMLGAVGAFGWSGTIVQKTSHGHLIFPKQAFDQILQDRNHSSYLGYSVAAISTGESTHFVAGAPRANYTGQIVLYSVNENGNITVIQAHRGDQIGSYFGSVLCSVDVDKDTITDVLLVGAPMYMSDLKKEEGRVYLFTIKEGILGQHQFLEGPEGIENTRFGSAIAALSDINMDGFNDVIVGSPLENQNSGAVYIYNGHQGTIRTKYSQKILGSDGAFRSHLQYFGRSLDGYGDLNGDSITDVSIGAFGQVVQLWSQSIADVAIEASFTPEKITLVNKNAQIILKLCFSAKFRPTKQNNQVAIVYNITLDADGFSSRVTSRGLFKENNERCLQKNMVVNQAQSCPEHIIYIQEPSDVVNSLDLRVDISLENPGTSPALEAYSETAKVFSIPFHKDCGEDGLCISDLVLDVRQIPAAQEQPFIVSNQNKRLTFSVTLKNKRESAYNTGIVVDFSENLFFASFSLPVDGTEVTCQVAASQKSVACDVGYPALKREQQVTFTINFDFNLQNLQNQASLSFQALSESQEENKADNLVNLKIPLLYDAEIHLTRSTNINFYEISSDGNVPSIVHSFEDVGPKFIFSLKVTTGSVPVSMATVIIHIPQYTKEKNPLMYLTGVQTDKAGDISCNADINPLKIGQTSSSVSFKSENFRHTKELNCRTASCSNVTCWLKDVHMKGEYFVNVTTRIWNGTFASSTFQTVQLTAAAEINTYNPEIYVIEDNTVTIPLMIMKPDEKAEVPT", "assay": "Direct ELISA on HE25-coated plates, ITGA2", "assay_type": "binding", "settings": "negative control receptor"}}}
{"substance": "stearyl-HEHHEHHEHEHGFLGRVRVLRGDKW-amide [HE25]", "values": [{"measurement": "binding of spike RBD to HE25-coated plates", "setting": "SARS-CoV-2 spike RBD", "result": "recognized"}, {"measurement": "effect of DSS on binding and preformed complex", "setting": "siRNA; EMSA competition, 20 mg/mL DSS before or after encapsulation, 50°C, molar ratio 1:100", "result": "interfere with the binding and disassemble the preformed complex"}, {"measurement": "effect of urea on binding and preformed complex", "setting": "siRNA; EMSA competition, 1.6 M urea before or after encapsulation, 50°C, molar ratio 1:100", "result": "hindered initial binding but did not affect the ones formed"}, {"measurement": "effect of NaCl on binding and disassembly", "setting": "siRNA; EMSA competition, 4% NaCl before or after encapsulation, 50°C, molar ratio 1:100", "result": "no notable effect on either binding or disassembly"}, {"measurement": "effect of urea on binding", "setting": "siRNA; EMSA competition, urea, 4°C, molar ratio 1:100", "result": "not observed before encapsulation"}, {"measurement": "encapsulation efficiency at 50°C", "setting": "siRNA; EMSA, 50°C", "result": "significantly increases"}, {"measurement": "binding of ITGA2 to HE25", "setting": "Integrin α2 (ITGA2)", "result": "did not efficiently bind"}]}
